This note sets out measurements from ChEMBL document CHEMBL4024748, “Development of Potent Type I Protein Arginine Methyltransferase (PRMT) Inhibitors of Leukemia Cell Proliferation” (J Med Chem, 2017).

In general, pIC50 refers to the IC50 on a negative log10 scale, so that one unit is a factor of ten.

pIC50: −log10 of the molar value. The source made the active and inactive calls. The rule behind the calls is not given here.

Data set [1] deals with Protein arginine N-methyltransferase 1 (Rattus norvegicus) (UniProt Q63009). As to the kind of experiment: Binding affinity to rat His-tagged PRMT1 (11 to 353 residues) expressed in Escherichia coli BL21(DE3) at 200 uM by STD-NMR spectroscopic method. The method in brief: (§1)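 Rat PRMT1 (11–353), N-His6, expressed in E. coli BL21(DE3) with 0.4 mM IPTG at 16°C. Purified by Ni affinity and Superdex200. NMR used 5 µM PRMT1 in phosphate buffer pH 7.4 (20 mM NaH2PO4, 20 mM Na2HPO4, 100 mM NaCl) in D2O. Ligand at 200 µM in 5% DMSO-d6. CPMG run with 5, 2 and 1 µM PRMT1, plus STD.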
Protein arginine N-methyltransferase 1 (Rattus norvegicus), sequence (Q63009 whole entry, looked up, the tested form may be a part): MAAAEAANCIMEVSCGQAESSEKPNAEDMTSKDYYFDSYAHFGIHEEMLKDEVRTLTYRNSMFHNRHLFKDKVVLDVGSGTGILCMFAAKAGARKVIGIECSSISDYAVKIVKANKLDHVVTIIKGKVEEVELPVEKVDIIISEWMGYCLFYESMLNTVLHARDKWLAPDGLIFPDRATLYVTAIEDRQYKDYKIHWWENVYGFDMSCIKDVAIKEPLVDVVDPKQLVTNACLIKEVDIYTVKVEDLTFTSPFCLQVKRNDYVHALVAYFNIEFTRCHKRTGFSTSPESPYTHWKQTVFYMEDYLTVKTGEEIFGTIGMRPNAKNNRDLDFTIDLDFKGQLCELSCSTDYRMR

Data set [2] relates to MV4-11. Kind of data set: Induction of apoptosis in human MV4-11 cells after 96 hrs by annexin V-FITC/propidium iodide staining-based flow cytometric method. The format is functional, cell-based. In a few lines:
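MV4-11 cells in 6-well plates with compound or DMSO control, harvested at 96 h. Stained with an Annexin V-FITC apoptosis detection kit and analysed by flow cytometry. Mean ± SD of three replicates.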
In general terms: In flow cytometry, cells or beads pass a laser one at a time.

Data set [3] addresses Histone-lysine N-methyltransferase EZH2 (Homo sapiens) (UniProt Q15910). Kind of data set: Inhibition of EZH2 (unknown origin) at 100 uM incubated for 15 mins followed by substrate addition measured after 60 mins by radioisotope assay.
The target of data set [4] is Histone-lysine N-methyltransferase EHMT2 (Homo sapiens) (UniProt Q96KQ7). Kind of data set: Inhibition of G9a (unknown origin) at 100 uM incubated for 15 mins followed by substrate addition measured after 60 mins by AlphaLisa method. The method in brief:
(§2)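 AlphaLISA. Enzyme and substrate in 1x assay buffer, compound at 1% DMSO final. Enzyme preincubated with compound 15 min at room temperature, then substrate added. Reaction 60 min at room temperature, then bead mix added and incubated 60 min under subdued light before signal read.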

In data set [5] the test system is MV4-11. Kind of data set: Cytotoxicity against human MV4-11 cells assessed as decrease in cell viability at 6.25 to 12.5 uM after 96 hrs by Cell-Titer Glo assay. The format is functional, cell-based. The method in brief: (§3)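 Cells kept at 37°C, 5% CO2, exposed to compound or DMSO control for 96 h. Viability read by CellTiter-Glo luminescence after 2 min shaking to lyse and 10 min at room temperature. Triplicate wells, normalised to control cells. For long-term growth, log-phase seeding densities; cells counted and replated to the starting density with fresh compound on days 4 and 8.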

The target of data set [6] is Protein arginine N-methyltransferase 1 (Rattus norvegicus) (UniProt Q63009). As to the kind of experiment: Uncompetitive inhibition of rat His-tagged PRMT1 (11 to 353 residues) expressed in Escherichia coli BL21(DE3) using biotinylated H4 peptide (1 to 21 residues) as substrate in presence of varying concentrations of [3H]SAM. In a few lines: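 Kinetic mode-of-action study using the radiolabel method with His6-rPRMT1(11–353). IC50 measured at varied peptide substrate or varied SAM concentrations, with the other component fixed. 15 min enzyme–compound preincubation, then 60 min reaction at RT with [3H]-SAM, Flashplate capture and Microbeta counting.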

Data set [7] concerns MV4-11. As to the kind of experiment: Downregulation of HOXA10 mRNA levels in human MV4-11 cells by qRT-PCR analysis. The format is functional, cell-based. The method in brief: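 MV4-11 cells treated with compound. mRNA measured by SYBR Green qRT-PCR with B2M as internal control. Fold change from ΔΔCt. Samples run in triplicate, mean ± SD.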
The target of data set [8] is Protein arginine N-methyltransferase 1 (Rattus norvegicus, UniProt Q63009). Kind of data set: Inhibition of rat His-tagged PRMT1 (11 to 353 residues) expressed in Escherichia coli BL21(DE3) using biotinylated H4 peptide (1 to 21 residues) as substrate preincubated for 15 mins followed by substrate addition measured after 60 mins in presence of [3H]SAM by microbeta counting method. In a few lines: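 Radiometric assay in modified Tris buffer. His6-rPRMT1(11–353) preincubated with compound 15 min at RT, then substrate and [3H]-SAM added. Reaction 60 min at RT, stopped with cold stop solution, transferred to Flashplate for 60 min, washed with water/0.1% Tween-20, counted on Microbeta. IC50 from curve fit.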
Protein arginine N-methyltransferase 1, sequence (Q63009 whole entry, the tested form may be a part): as the sequence (Q63009 whole entry, looked up, the tested form may be a part) above

The target of data set [9] is Protein arginine N-methyltransferase 6 (Homo sapiens, UniProt Q96LA8). As to the kind of experiment: Inhibition of PRMT6 (unknown origin) incubated for 15 mins followed by substrate addition measured after 60 mins by AlphaLisa method. In a few lines: as §2
Protein arginine N-methyltransferase 6, sequence (Q96LA8 whole entry): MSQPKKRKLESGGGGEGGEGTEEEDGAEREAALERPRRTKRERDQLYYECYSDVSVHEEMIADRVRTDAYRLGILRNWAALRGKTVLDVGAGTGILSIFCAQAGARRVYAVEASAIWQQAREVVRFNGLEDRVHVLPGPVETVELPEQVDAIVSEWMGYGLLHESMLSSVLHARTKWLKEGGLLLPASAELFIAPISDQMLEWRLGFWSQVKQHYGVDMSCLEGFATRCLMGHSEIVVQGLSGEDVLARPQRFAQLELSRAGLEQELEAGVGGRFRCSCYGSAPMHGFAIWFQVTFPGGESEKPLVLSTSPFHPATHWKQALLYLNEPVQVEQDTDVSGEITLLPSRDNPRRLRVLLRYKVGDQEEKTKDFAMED
In data set [10] the target is Protein arginine N-methyltransferase 8 (Homo sapiens, UniProt Q9NR22). Kind of data set: Inhibition of PRMT8 (unknown origin) incubated for 15 mins followed by substrate addition measured after 60 mins by AlphaLisa method. The method in brief: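 AlphaLISA IC50 run. Compound dispensed to 1% DMSO final, enzyme in 1x assay buffer preincubated 15 min at room temperature. Substrate added and reacted 60 min at RT, then AlphaLISA bead mix added for 60 min at RT in subdued light. IC50 taken from the dose-response fit.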
Protein arginine N-methyltransferase 8, sequence (Q9NR22 whole entry): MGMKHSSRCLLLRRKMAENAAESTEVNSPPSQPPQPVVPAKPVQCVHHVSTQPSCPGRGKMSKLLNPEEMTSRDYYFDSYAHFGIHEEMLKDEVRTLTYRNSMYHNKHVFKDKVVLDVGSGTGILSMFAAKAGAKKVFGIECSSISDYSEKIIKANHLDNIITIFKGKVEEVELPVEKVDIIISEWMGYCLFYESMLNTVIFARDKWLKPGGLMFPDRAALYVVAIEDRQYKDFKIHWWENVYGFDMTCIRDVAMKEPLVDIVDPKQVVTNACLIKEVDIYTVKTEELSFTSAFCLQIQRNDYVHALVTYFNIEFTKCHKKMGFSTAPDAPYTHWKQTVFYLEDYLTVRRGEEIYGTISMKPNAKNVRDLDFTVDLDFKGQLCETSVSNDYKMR
Background: In Alpha technology, singlet oxygen from a donor bead excites a nearby acceptor bead.

Data set [11] deals with Histone-lysine N-methyltransferase, H3 lysine-79 specific (Homo sapiens) (UniProt Q8TEK3). Kind of data set: Inhibition of DOT1L (unknown origin) at 100 uM incubated for 15 mins followed by substrate addition measured after 60 mins by Alpha screen assay. In a few lines:
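DOT1L by AlphaScreen. Enzyme and substrate in 1x assay buffer, compound at 1% DMSO final. Enzyme preincubated with compound 15 min at room temperature, substrate added, reaction 60 min at room temperature. Acceptor/donor bead mix added and incubated 60 min at room temperature under subdued light.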

Data set [12] addresses Protein arginine N-methyltransferase 1 (Rattus norvegicus) (UniProt Q63009). As to the kind of experiment: Binding affinity to rat His-tagged PRMT1 (11 to 353 residues) expressed in Escherichia coli BL21(DE3) at 200 uM by 1D 1H CPMG-NMR spectroscopic method. The method in brief:
as §1

The test system of data set [13] is MV4-11. Kind of data set: Antiproliferative activity against human MV4-11 cells assessed as decrease in cell viability measured at day 8 by Cell-Titer Glo assay. The format is functional, cell-based. The settings on record: MV4-11, 192 h. In a few lines: as §3
For data set [14], the target named is Protein arginine N-methyltransferase 1 (Homo sapiens) (UniProt Q99873). As to the kind of experiment: Inhibition of PRMT1 in human MV411 cells assessed as reduction in H4R3me2a levels after 48 hrs by Western blot analysis. The format is cell-based. The method in brief:
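MV4-11 cells treated with compound for 48 h. ADMA, SDMA and H4R3me2a read by western blot. Blots blocked in 5% nonfat milk in PBST, primary antibodies overnight at 4°C, HRP anti-rabbit secondary at 1:10000 for 1 h.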

Data set [15] concerns the target N-lysine methyltransferase SMYD2 (Homo sapiens) (UniProt Q9NRG4). Kind of data set: Inhibition of SMYD2 (unknown origin) at 50 uM incubated for 15 mins followed by substrate addition measured after 240 mins by AlphaLisa method. In a few lines:
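SMYD2 AlphaLISA at 50 and 100 µM compound, 1% DMSO final. Enzyme preincubated 15 min at RT, then substrate added and reacted 240 min at RT. Bead mix added and incubated 60 min at RT in subdued light before reading.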

Data set [16] in a line: Cytotoxicity against human HUV-EC-C cells assessed as decrease in cell viability at 6.25 to 25 uM after 96 hrs by Cell-Titer Glo assay. The format is cell-based. The method in brief:
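Normal HUV-EC-C, MRC-5 and RCTEC cells at 37°C, 5% CO2, given compound or DMSO control for 96 h. Viability by CellTiter-Glo luminescence after 2 min shaking and 10 min at room temperature. Triplicate wells, normalised to control cells.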

Data set [17] concerns the target Protein arginine N-methyltransferase 5 (Homo sapiens, UniProt O14744). Kind of data set: Inhibition of PRMT5 (unknown origin) incubated for 15 mins followed by substrate addition measured after 60 mins by AlphaLisa method. The method in brief:
as §2

Protein arginine N-methyltransferase 1 (Homo sapiens), sequence (Q99873 whole entry, looked up): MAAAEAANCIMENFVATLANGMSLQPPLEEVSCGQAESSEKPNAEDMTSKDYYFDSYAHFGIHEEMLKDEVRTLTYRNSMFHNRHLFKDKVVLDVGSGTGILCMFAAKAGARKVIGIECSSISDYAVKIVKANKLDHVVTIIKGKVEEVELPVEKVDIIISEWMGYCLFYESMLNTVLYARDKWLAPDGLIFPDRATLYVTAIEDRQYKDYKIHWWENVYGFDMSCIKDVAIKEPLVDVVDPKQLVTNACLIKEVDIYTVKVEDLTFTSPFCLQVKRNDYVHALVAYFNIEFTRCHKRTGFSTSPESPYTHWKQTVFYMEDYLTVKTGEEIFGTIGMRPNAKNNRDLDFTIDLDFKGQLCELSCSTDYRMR
Histone-lysine N-methyltransferase EHMT2 (Homo sapiens), sequence (Q96KQ7 whole entry): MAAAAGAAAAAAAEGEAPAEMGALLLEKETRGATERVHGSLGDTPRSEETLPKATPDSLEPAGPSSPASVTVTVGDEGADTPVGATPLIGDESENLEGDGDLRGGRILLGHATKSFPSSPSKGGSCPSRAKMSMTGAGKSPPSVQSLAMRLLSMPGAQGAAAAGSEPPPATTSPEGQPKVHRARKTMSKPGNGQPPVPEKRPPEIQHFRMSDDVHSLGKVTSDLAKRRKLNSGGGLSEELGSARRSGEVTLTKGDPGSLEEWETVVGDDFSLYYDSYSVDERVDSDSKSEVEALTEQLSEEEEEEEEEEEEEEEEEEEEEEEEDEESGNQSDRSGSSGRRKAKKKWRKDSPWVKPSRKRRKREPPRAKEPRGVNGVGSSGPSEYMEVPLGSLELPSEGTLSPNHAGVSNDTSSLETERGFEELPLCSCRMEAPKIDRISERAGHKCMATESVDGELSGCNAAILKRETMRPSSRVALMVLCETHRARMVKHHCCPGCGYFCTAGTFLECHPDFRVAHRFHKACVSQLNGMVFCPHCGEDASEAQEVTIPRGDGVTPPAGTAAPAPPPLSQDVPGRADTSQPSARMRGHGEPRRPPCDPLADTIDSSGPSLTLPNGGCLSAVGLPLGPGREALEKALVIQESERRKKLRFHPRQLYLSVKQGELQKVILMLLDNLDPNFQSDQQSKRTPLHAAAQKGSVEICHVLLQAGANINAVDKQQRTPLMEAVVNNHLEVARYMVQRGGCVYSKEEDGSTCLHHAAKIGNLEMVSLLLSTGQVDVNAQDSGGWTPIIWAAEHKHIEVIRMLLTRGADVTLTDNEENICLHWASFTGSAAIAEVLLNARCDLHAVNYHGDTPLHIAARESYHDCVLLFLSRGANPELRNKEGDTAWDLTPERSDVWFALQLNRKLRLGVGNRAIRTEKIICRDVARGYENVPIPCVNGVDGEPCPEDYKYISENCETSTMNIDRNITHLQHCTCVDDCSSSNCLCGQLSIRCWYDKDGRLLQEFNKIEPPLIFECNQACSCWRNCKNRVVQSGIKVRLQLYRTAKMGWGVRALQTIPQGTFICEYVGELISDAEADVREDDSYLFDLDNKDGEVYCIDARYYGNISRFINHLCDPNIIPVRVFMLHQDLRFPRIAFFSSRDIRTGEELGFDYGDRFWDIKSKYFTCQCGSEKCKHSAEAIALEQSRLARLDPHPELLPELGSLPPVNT
Protein arginine N-methyltransferase 5, sequence (O14744 whole entry): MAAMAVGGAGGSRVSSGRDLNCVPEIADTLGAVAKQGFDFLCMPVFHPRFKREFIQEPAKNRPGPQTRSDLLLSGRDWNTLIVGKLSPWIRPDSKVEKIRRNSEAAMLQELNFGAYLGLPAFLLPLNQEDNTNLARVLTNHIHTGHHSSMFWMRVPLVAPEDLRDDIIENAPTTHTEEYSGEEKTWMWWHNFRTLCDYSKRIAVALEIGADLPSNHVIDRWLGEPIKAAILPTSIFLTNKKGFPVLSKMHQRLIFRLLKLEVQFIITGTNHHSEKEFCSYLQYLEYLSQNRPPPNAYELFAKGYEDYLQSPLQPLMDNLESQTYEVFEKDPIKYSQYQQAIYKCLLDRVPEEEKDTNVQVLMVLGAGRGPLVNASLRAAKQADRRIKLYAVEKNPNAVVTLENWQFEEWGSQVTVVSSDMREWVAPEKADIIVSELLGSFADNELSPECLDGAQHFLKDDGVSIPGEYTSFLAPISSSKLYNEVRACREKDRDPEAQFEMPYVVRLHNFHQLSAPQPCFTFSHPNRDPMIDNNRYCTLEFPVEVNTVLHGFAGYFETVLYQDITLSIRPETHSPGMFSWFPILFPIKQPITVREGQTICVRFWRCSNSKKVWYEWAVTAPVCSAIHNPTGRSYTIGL
Histone-lysine N-methyltransferase, H3 lysine-79 specific (Homo sapiens), sequence (Q8TEK3 whole entry, looked up): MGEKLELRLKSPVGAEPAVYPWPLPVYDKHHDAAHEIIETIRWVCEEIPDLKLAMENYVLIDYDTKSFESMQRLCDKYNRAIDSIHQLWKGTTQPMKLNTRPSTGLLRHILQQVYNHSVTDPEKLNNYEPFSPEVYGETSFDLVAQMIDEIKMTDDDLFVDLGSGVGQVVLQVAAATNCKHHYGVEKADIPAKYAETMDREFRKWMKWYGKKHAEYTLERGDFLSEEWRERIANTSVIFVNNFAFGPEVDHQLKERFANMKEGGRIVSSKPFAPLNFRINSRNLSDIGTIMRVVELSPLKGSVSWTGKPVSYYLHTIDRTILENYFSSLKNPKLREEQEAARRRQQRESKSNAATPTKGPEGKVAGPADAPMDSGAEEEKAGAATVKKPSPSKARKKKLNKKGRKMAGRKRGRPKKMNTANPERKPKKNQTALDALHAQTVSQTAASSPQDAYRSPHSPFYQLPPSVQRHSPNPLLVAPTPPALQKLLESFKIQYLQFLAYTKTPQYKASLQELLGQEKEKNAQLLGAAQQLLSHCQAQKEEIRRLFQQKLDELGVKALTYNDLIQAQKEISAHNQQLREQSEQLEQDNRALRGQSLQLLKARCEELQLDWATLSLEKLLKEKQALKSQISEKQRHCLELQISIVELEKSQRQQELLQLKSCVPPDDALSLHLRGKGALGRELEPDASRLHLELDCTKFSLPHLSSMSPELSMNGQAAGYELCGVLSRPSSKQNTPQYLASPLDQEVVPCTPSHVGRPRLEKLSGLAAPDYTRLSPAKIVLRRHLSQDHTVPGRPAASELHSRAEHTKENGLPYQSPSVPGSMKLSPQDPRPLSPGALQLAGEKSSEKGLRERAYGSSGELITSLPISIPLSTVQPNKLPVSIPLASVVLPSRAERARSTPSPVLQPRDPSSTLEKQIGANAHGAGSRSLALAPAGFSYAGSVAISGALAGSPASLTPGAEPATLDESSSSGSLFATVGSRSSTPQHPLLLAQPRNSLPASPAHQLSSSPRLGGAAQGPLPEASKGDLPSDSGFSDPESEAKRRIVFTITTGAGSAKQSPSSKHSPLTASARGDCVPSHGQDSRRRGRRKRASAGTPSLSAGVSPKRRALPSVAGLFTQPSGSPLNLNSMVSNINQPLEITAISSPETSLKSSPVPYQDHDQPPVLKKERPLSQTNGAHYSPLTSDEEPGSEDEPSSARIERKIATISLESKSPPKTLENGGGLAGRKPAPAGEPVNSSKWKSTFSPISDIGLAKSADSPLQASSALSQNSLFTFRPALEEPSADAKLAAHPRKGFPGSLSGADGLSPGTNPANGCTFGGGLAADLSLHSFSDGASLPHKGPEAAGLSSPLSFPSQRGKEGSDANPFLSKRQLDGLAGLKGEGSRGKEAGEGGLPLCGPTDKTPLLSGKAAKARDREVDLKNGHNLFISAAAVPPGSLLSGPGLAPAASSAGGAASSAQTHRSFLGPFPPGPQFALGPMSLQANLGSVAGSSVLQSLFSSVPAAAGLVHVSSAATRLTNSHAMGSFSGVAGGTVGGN

Regarding `CN(CCN)Cc1ccccc1Sc1ccccc1Cl`, the result (in data set [1]; with MV4-11 [5]; in [12]) was Active. The Activity entry in the data set with MV4-11 [2] was “Dose-dependent effect”; in the data set with MV4-11 [7], “Dose-dependent effect”; in data set [16] it was “Non-Toxic”. The inhibition entry in [3], in [4], in [6], in data set [11] and in [15] was “Active” each time. Also, the pIC50 in [8] is 8.28; in data set [9], 8.92; in [10], 8.96; with MV4-11 [13], 5.49; in [17], under 4.00. Moreover, in data set [14], the inhibition entry was “Dose-dependent effect”.
